pIC50, pKi: −log10 of the molar value.
What was measured:
Hepatitis C virus [1] = assay: Antiviral activity against HCV1b con1 infected in human HuH7 cells assessed as inhibition of viral replication after 24 hrs in presence of 50% normal human serum; assay type: functional, organism-based, Hepacivirus hominis; conditions: Con1, Huh-7, 24 h
Summary of the method: (§1)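 Cell-based HCV replicon assay giving IC50. Genotype 1b replicon run with 10% fetal bovine serum or with 50% normal human serum. Genotype 2a replicon run with 10% FBS.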

[2] = AUC in Sprague-Dawley rat plasma at 5 mg/kg, po after 4 hrs; assay type: ADME, organism-based; design: time < 4 hr, dose 5 mg/kg, route oral
Summary of the method: (§2)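 Rat PK screen: 5 mg/kg given orally in PEG400, n = 2; plasma AUC calculated from a 4 h experiment, and liver concentration measured at 4 h after dosing.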

Hepatitis C virus [3] = assay: Antiviral activity against HCV1b con1 infected in human HuH7 cells assessed as inhibition of viral replication after 24 hrs in presence of 10% fetal bovine serum; assay type: functional, organism-based, Hepacivirus hominis; conditions: Con1, Huh-7, 24 h; summary of the method: as §1
[4] = Drug level in Sprague-Dawley rat liver at 5 mg/kg, po after 4 hrs; assay type: ADME, organism-based; design: dose 5 mg/kg, route oral; conditions: read-out: Drug uptake; summary of the method: as §2
[5] = Inhibition of HCV NS3/4A protease expressed Escherichia coli after 1 hr by time-resolved fluorescence assay; design: species or system Hepacivirus hominis
Summary of the method: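 Binding assay against genotype 1b HCV NS3/4A protease, read by time-resolved fluorescence; potency expressed as Ki.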

For `C=C[C@@H]1C[C@]1(NC(=O)[C@@H]1C[C@@H]2CN1C(=O)[C@H](C(C)(C)C)NC(=O)OCCCCCc1cc3c(nccc3cc1OC)O2)C(=O)NS(=O)(=O)C1CC1`, the pIC50 (Hepatitis C virus [1]) was 6.95, the AUC at 4 h [2] was 9600 nM·h and the pIC50 (Hepatitis C virus [3]) was 8.52. The concentration at 4 h [4] was 3 µM and the pKi [5] was 10.40.
For `C=C[C@@H]1C[C@]1(NC(=O)[C@@H]1C[C@@H]2CN1C(=O)[C@H](C(C)(C)C)NC(=O)OCCCCCc1cc(OC)c3ccnc(c3c1)O2)C(=O)NS(=O)(=O)C1CC1`, the pIC50 (Hepatitis C virus [1]) was 7.46, the AUC at 4 h [2] was 17700 nM·h and the pIC50 (Hepatitis C virus [3]) was 8.57. For the same molecule, the concentration at 4 h [4] was 33.2 µM and the pKi [5] was 10.40.
For `C=C[C@@H]1C[C@]1(NC(=O)[C@@H]1C[C@@H]2CN1C(=O)[C@H](C(C)(C)C)NC(=O)OCCCCCc1cc(Br)c3ccnc(c3c1)O2)C(=O)NS(=O)(=O)C1CC1`, the pIC50 (Hepatitis C virus [1]) was 6.77, the AUC at 4 h [2] was 280 nM·h and the pIC50 (Hepatitis C virus [3]) was 8.70. For the same molecule, the concentration at 4 h [4] was 5.8 µM and the pKi [5] was 10.40.
Work on `C=C[C@@H]1C[C@]1(NC(=O)[C@@H]1C[C@@H]2CN1C(=O)[C@H](C1CCOCC1)NC(=O)OCCC/C=C/c1ccc3ccnc(c3c1)O2)C(=O)NS(=O)(=O)C1CC1` yielded a pIC50 (Hepatitis C virus [1]) of 7.70, an AUC at 4 h [2] of 500 nM·h and a pIC50 (Hepatitis C virus [3]) of 8.05. For the same molecule, the concentration at 4 h [4] was < 0.2 µM and the pKi [5] was 10.15.
In the case of `C=C[C@@H]1C[C@]1(NC(=O)[C@@H]1C[C@@H]2CN1C(=O)[C@H](C1CCCC1)NC(=O)OCCCCCc1cc3c(nccc3cc1OC)O2)C(=O)NS(=O)(=O)C1CC1`, the pIC50 (Hepatitis C virus [1]) was 7.10, the AUC at 4 h [2] was 18100 nM·h and the pIC50 (Hepatitis C virus [3]) was 8.70. It also gave a concentration at 4 h [4] of 8 µM and a pKi [5] of 10.52.
`C=C[C@@H]1C[C@]1(NC(=O)[C@@H]1C[C@@H]2CN1C(=O)[C@H](C1CCCCC1)NC(=O)OCCCCCc1ccc3ccnc(c3c1)O2)C(=O)NS(=O)(=O)C1CC1` gave a pIC50 (Hepatitis C virus [1]) of 6.74, an AUC at 4 h [2] of 3100 nM·h and a pIC50 (Hepatitis C virus [3]) of 8.35. The concentration at 4 h [4] was 29.8 µM and the pKi [5] was 9.82.
`C=C[C@@H]1C[C@]1(NC(=O)[C@@H]1C[C@@H]2CN1C(=O)[C@H](C1CCOCC1)NC(=O)OCCCCCc1ccc3ccnc(c3c1)O2)C(=O)NS(=O)(=O)C1CC1` showed a pIC50 (Hepatitis C virus [1]) of 7.47, an AUC at 4 h [2] of 800 nM·h and a pIC50 (Hepatitis C virus [3]) of 7.82. The concentration at 4 h [4] was 0.09 µM and the pKi [5] was 10.15.
Work on `C=C[C@@H]1C[C@]1(NC(=O)[C@@H]1C[C@@H]2CN1C(=O)[C@H](C(C)(C)C)NC(=O)OCCCCCc1ccc3ccnc(c3c1)O2)C(=O)NS(=O)(=O)C1CC1` yielded a pIC50 (Hepatitis C virus [1]) of 7.34, an AUC at 4 h [2] of 270 nM·h and a pIC50 (Hepatitis C virus [3]) of 8.06. The pKi [5] was 9.74.
In the case of `C=C[C@@H]1C[C@]1(NC(=O)[C@@H]1C[C@@H]2CN1C(=O)[C@H](c1ccccc1)NC(=O)OCCCCCc1ccc3ccnc(c3c1)O2)C(=O)NS(=O)(=O)C1CC1`, the pKi [5] was 9.00.
`C=C[C@@H]1C[C@]1(NC(=O)[C@@H]1C[C@@H]2CN1C(=O)[C@H](C1CCC1)NC(=O)OCCCCCc1ccc3ccnc(c3c1)O2)C(=O)NS(=O)(=O)C1CC1` gave a pIC50 (Hepatitis C virus [1]) of 6.89, a pIC50 (Hepatitis C virus [3]) of 8.15 and a pKi [5] of 9.74.
Molecule `C=C[C@@H]1C[C@]1(NC(=O)[C@@H]1C[C@@H]2CN1C(=O)[C@H](Cc1ccccc1)NC(=O)OCCC/C=C/c1ccc3ccnc(c3c1)O2)C(=O)NS(=O)(=O)C1CC1` has an AUC at 4 h [2] of 430 nM·h, a pIC50 (Hepatitis C virus [3]) of 8.52 and a concentration at 4 h [4] of 10 µM. For the same molecule, the pKi [5] was 9.19.
For `C=C[C@@H]1C[C@]1(NC(=O)[C@@H]1C[C@@H]2CN1C(=O)[C@H](C(C)(C)C)NC(=O)OCCCCCc1cc(C(F)(F)F)c3ccnc(c3c1)O2)C(=O)NS(=O)(=O)C1CC1`, the pIC50 (Hepatitis C virus [1]) was 6.39, the pIC50 (Hepatitis C virus [3]) was 7.68 and the pKi [5] was 9.60.
For `C=C[C@@H]1C[C@]1(NC(=O)[C@@H]1C[C@@H]2CN1C(=O)[C@H](c1c[nH]c3ccccc13)NC(=O)OCCC/C=C/c1ccc3ccnc(c3c1)O2)C(=O)NS(=O)(=O)C1CC1`, the AUC at 4 h [2] was 70 nM·h, the pIC50 (Hepatitis C virus [3]) was 7.70 and the concentration at 4 h [4] was 0.4 µM. It also gave a pKi [5] of 8.70.
With `C=C[C@@H]1C[C@]1(NC(=O)[C@@H]1C[C@@H]2CN1C(=O)[C@H](C(C)(C)C)NC(=O)OCCCCCc1cc(S(C)(=O)=O)c3ccnc(c3c1)O2)C(=O)NS(=O)(=O)C1CC1` the pIC50 (Hepatitis C virus [1]) was < 6.00, the pIC50 (Hepatitis C virus [3]) was 6.55 and the pKi [5] was 9.96.
